The source of these data is ChEMBL document CHEMBL4715756, “Nitrotriazole-based acetamides and propanamides with broad spectrum antitrypanosomal activity” (Eur J Med Chem, 2016).

The pKa is the negative logarithm of the acid dissociation constant. Higher therefore signals a group that holds its proton tightly. Usually IC50 stands for the midpoint of a concentration-inhibition curve. Low values mean greater potency, high ones weaker potency.

Activity calls are given as the source filed them. The rule behind the calls is not given here.

The nature of series [1]: Dissociation constant, pKa of the compound.
Series [2] deals with Trypanosoma brucei rhodesiense. Briefly: Substrate activity at Trypanosoma brucei rhodesiense recombinant His-tagged type 1 nitroreductase assessed as enzyme specific activity using NADH at 100 uM by spectrophotometrically. The procedure, abridged:
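Purified recombinant his-tagged TbNTR. Each nitrotriazole substrate at 100 µM with NADH 100 µM. NADH oxidation followed spectrophotometrically at 340 nm. Specific activity given as nmol NADH oxidized min^-1 mg^-1 protein, mean of three experiments ± SD.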

Series [3] can be described thus: Toxicity in Trypanosoma cruzi Brazil trypomastigotes expressing firefly luciferase infected BALB/c mouse assessed as healthy appearance at 13 mg/kg, ip measured after 5 to 10 days. The format is organism-based. The following applies: in vivo, time 5-10 day. The procedure, abridged:
(§1)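 Balb/c mice, 5 weeks old, infected with 10^5 luciferase-expressing Brazil-strain T. cruzi trypomastigotes. From 4 days post-infection, mice were dosed i.p. at 13 mg/kg/day for 10 days in 2% methylcellulose + 0.5% Tween 80 vehicle, 5 mice/group. Animals were observed over treatment, with imaging after 5 and 10 days of dosing.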

Series [4] concerns Trypanosoma cruzi. Briefly: Anti-chagasic activity against Trypanosoma cruzi Brazil trypomastigotes expressing firefly luciferase infected in BALB/c mouse assessed as reduction in parasitemia at 13 mg/kg/day, ip measured after 10 days by bioluminescence assay. The format is functional, organism-based. The following applies: time 10.0 day.
Series [5] is described as follows: Toxicity in Trypanosoma cruzi Brazil trypomastigotes expressing firefly luciferase infected BALB/c mouse assessed mortality at 13 mg/kg, ip measured after 5 to 10 days. The format is organism-based. The following applies: in vivo, time 5-10 day. The procedure, abridged:
as §1

Series [6] can be described thus: in vitro. The settings on record: rat, L6 cells versus Leishmania donovani MHOM/ET/67/L82.
Series [7] has as its system Trypanosoma cruzi. The series can be described thus: Anti-chagasic activity against Trypanosoma cruzi Brazil trypomastigotes expressing firefly luciferase infected in BALB/c mouse assessed as reduction in parasitemia at 13 mg/kg/day, ip measured after 5 days by bioluminescence assay. It counts as functional, organism-based. The settings on record: time 5.0 day.
Series [8] can be described thus: in vitro. The following applies: rat.
Series [9] is described as follows: in vitro. The settings on record: rat, L6 cells versus Trypanosoma cruzi Tulahuen C4.
In series [10] the test system is Trypanosoma cruzi. Briefly: Trypanocidal activity against Trypanosoma cruzi Tulahuen C4 amastigotes infected in rat L6 cells in vitro.
Series [11] is described as follows: Toxicity in Trypanosoma cruzi Brazil trypomastigotes expressing firefly luciferase infected BALB/c mouse assessed toxic symptoms at 15 mg/kg, ip measured after 5 to 10 days. It counts as organism-based. The settings on record: in vivo, time 5-10 day. The procedure, abridged: (§2)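 Same infected Balb/c model: luciferase T. cruzi, 10^5 trypomastigotes. Daily i.p. dosing for 10 days from day 4 post infection at 13 or 15 mg/kg/day, in 2% methylcellulose + 0.5% Tween 80, 5 mice/group. Mice observed for general health and deaths over the treatment period.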

Series [12] has as its system Trypanosoma cruzi. The series can be described thus: Anti-chagasic activity against Trypanosoma cruzi Brazil trypomastigotes expressing firefly luciferase infected in BALB/c mouse assessed as reduction in parasitemia at 15 mg/kg/day, ip measured after 5 days by bioluminescence assay. The settings on record: time 5.0 day. It counts as functional, organism-based.
Series [13] concerns Trypanosoma cruzi. The series can be described thus: Anti-chagasic activity against Trypanosoma cruzi Brazil trypomastigotes expressing firefly luciferase infected in BALB/c mouse assessed as reduction in parasitemia at 15 mg/kg/day, ip measured after 10 days by bioluminescence assay. The format is functional, organism-based. The following applies: time 10.0 day.
Series [14] in a line: Toxicity in Trypanosoma cruzi Brazil trypomastigotes expressing firefly luciferase infected BALB/c mouse assessed toxic symptoms at 13 mg/kg, ip measured after 5 to 10 days. It counts as organism-based. The following applies: in vivo, time 5-10 day. The procedure, abridged: as §2

Take `O=C(CCn1cnc([N+](=O)[O-])n1)Nc1cc(-c2ccc(Cl)cc2)no1`: the pKa in [1] was determined as 9.14. Further, in series [2], the outcome was Active.
In [1], `O=C(Cn1cnc([N+](=O)[O-])n1)Nc1cc(-c2ccc(F)cc2)on1` displayed a pKa of 11. Besides, the outcome in series [2] was Active.
On to `O=C(CCn1cnc([N+](=O)[O-])n1)Nc1ccc(Oc2ccc(Cl)cc2)cc1`, for which the values for the Activity entry in [3] and in series [5] were “Toxic” and “Non-Toxic”, respectively. Besides, the result in series [4], in [2] and in [7] was Active. In series [1], this compound registered a pKa of 14.5. In [6], the selectivity ratio stood at 15.
In series [1], `O=C(CCn1cnc([N+](=O)[O-])n1)Nc1ccc(Oc2ccccc2)cc1` had a pKa of 14.5. In series [2], the result was Active. Also, the selectivity ratio in [6] is 13.5.
On to `O=C(Cn1cnc([N+](=O)[O-])n1)Nc1cc(-c2ccc(Cl)cc2)no1`, for which the result in series [2] was Active.
`O=C(Cn1cnc([N+](=O)[O-])n1)Nc1ccc(Oc2ccccc2)cc1` registered a pKa in [1] of 13.3. In [8], the selectivity ratio was 34.
For the compound `N#Cc1ccc(-c2ccc(NC(=O)Cn3cnc([N+](=O)[O-])n3)cc2)cc1`, the selectivity ratio in [9] came out at 1190; in series [8], 490. Besides, the pKa in series [1] turned out to be 13.2. This compound had a half-inhibitory concentration (IC50) in series [10] of 138 nM.
Consider `O=C(CCn1cnc([N+](=O)[O-])n1)Nc1cccc(-c2ccccc2)c1`, for which the pKa in series [1] was 14. Besides, the result in [2] was Active.
As for `O=C(Cn1cnc([N+](=O)[O-])n1)NCc1ccc(C(F)(F)F)cc1`, the selectivity ratio worked out at 133 in series [9], 20 in series [8] and 12 in series [6]. The compound further displayed a pKa in series [1] of 12.7.
For `N#Cc1ccc(-c2ccc(NC(=O)CCn3cnc([N+](=O)[O-])n3)cc2)cc1`, in series [11], the Activity entry is recorded as “Non-Toxic”. The compound also gave a pKa in [1] of 14.1. Moreover, the outcome in series [12] and in [13] was Active.
Consider `O=C(Cn1cnc([N+](=O)[O-])n1)Nc1cccc(OCc2ccccc2)c1`, for which the selectivity ratio in series [9] is 575; in [8], 14.1; in series [6] it was 20.3. The compound further returned a pKa in [1] of 12.8. For the same compound, the IC50 in series [10] stood at 119 nM.
As for `O=C(CCn1cnc([N+](=O)[O-])n1)Nc1cc(-c2ccc(F)cc2)on1`, the pKa in [1] was 11.2. For the same compound, the selectivity ratio in [8] was above 201.
Take `O=C(CCn1cnc([N+](=O)[O-])n1)Nc1cccc(OCc2ccccc2)c1`: the pKa in series [1] worked out at 14. For the same compound, the result in [2] was Active.
For `O=C(Cn1cnc([N+](=O)[O-])n1)Nc1ccc(Oc2ccc(Cl)cc2)cc1`, the pKa in series [1] came to 13.6. This compound also came in with a half-maximal inhibitory concentration (IC50) in series [10] of 8 nM. Besides, in [8], the selectivity ratio amounted to 22.
As for `O=C(Cn1ccnc1[N+](=O)[O-])NCc1ccccc1`, the outcome in series [12] and in series [13] was Active.
The compound `O=C(Cn1cnc([N+](=O)[O-])n1)Nc1ccc(Oc2ccc(F)cc2)cc1` came in with a pKa in [1] of 13.6. The selectivity ratio in series [8] was determined as 35.
Turning to `CN(C(=O)Cn1ccnc1[N+](=O)[O-])c1ccc(C(F)(F)F)cc1`, the selectivity ratio in series [9] was found to be 3.8.
On to `O=C(CCn1cnc([N+](=O)[O-])n1)Nc1ccc(Oc2ccc(F)cc2)cc1`, for which the outcome in [4], in series [2] and in series [7] was Active. In addition, the Activity entry in series [14] was “Non-Toxic”. The same compound came in with a pKa in series [1] of 14.5.
In series [10], `O=C(Cn1cnc([N+](=O)[O-])n1)Nc1cccc(-c2ccccc2)c1` returned an IC50 of 179 nM.
Turning to `CN(C(=O)Cn1cnc([N+](=O)[O-])n1)c1ccc(C(F)(F)F)cc1`, the selectivity ratio in series [8] and in series [6] was 6.8 each time.
